In ChEMBL document CHEMBL1137559, “Rational design of 5'-thiourea-substituted alpha-thymidine analogues as thymidine monophosphate kinase inhibitors capable of inhibiting mycobacterial growth” (J Med Chem, 2007):
In brackets after ≈: the same amount, converted by molar mass.

system: Mycobacterium tuberculosis variant bovis; test: Growth inhibition of Mycobacterium bovis BCG 1173P2; assay type: functional, Mycobacterium bovis BCG str. Pasteur 1173P2
In short: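 Broth microdilution in 7H9 Middlebrook medium with 0.2% glycerol, 0.5% Tween 80 and OADC. Uses two-fold serial dilutions and about 10^5 bacteria/ml, incubated at 37 °C. Resazurin 0.01% was added at day 8 and incubated overnight, then read as OD 570 minus 630 nm. MIC was taken as the lowest concentration preventing the blue-to-pink change.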

Question: With `Cc1cn([C@@H]2C[C@H](O)[C@@H](CNC(=S)Nc3ccc(Cl)c(C(F)(F)F)c3)O2)c(=O)[nH]c1=O` as the molecule, how does the MIC99 read?
Answer: 20 µg/mL (≈ 41.8 µM)

Question: Which MIC99 does the source give for `Cc1cn([C@@H]2C[C@H](O)[C@@H](CNC(=S)NCc3ccc(Cl)c(C(F)(F)F)c3)O2)c(=O)[nH]c1=O` here?
Answer: 40 µg/mL (≈ 81.2 µM)

Question: `Cc1cn([C@@H]2C[C@H](O)[C@@H](CN)O2)c(=O)[nH]c1=O` was tested. Which MIC99 did it give?
Answer: > 40 µg/mL

Question: For `Cc1cn([C@@H]2CC[C@@H](CNC(=S)Nc3ccc(Cl)c(C(F)(F)F)c3)O2)c(=O)[nH]c1=O`, which MIC99 is on record?
Answer: 40 µg/mL (≈ 86.4 µM)

Question: With `Cc1cn([C@@H]2C[C@H](O)[C@@H](CNC(=S)Nc3ccc(Cl)c(Cl)c3)O2)c(=O)[nH]c1=O` as the molecule, how does the MIC99 read?
Answer: 25 µg/mL (≈ 56.1 µM)

Question: `Cc1cn([C@@H]2C[C@H](O)[C@@H](CNC(=S)Nc3ccc4c(c3)C(=O)OC43c4ccc(O)cc4Oc4cc(O)ccc43)O2)c(=O)[nH]c1=O` was tested. Which MIC99 did it give?
Answer: > 150 µg/mL

Question: How did the MIC50 turn out when `Cc1cn([C@@H]2C[C@H](O)[C@@H](CNC(=O)Nc3ccc(Cl)c(C(F)(F)F)c3)O2)c(=O)[nH]c1=O` was run?
Answer: 40 µg/mL (≈ 86.4 µM)

Question: With `Cc1cn([C@@H]2C=C[C@@H](CNC(=S)Nc3ccc(Cl)c(C(F)(F)F)c3)O2)c(=O)[nH]c1=O` as the molecule, how does the MIC99 read?
Answer: 100 µg/mL (≈ 217 µM)

Question: With `Cc1cn([C@@H]2C[C@H](O)[C@@H](CNC(=S)NCCc3ccc(Cl)c(Cl)c3)O2)c(=O)[nH]c1=O` as the molecule, how does the MIC99 read?
Answer: 50 µg/mL (≈ 106 µM)

Question: With `Cc1cn([C@@H]2C[C@H](O)[C@@H](CNC(=O)Nc3ccc(Cl)c(Cl)c3)O2)c(=O)[nH]c1=O` as the molecule, how does the MIC50 read?
Answer: 40 µg/mL (≈ 93.2 µM)
